Among the data in PubChem BioAssay AID1453 (NMMLSC, 2008) are inhibition values, retold here.

The target in this experiment is Broad substrate specificity ATP-binding cassette transporter ABCG2 (Homo sapiens) (UniProt Q9UNQ0). Kind of experiment: blockers of JC-1 export by ABCG2 – single point, IgMXP3 cells, ABCB1 counter-screen paired, confirmation (AID 1453).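 Further: 0% = DMSO wells and 100% = nicardipine pump inhibitor wells.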 To be noted: JC-1 efflux, flow cytometry, at 6.6 µM, hits give high values. The method, boiled down: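 Assay system: drug-resistant IgMXP3 cells expressing human ABCG2; Input: 3 million cells per mL final in well; Reagent: JC-1 substrate; Doses: single test compound dose, 6.6 µM final; Times: 10 min end-over-end mixing at 25 °C before reading; Technique: high-throughput flow cytometry, JC-1 green median fluorescence, 530 ± 20 nm.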
(In general: The purpose of a counterscreen is to sort out artefacts and off-target activity.)

Molecules are shown by their SMILES. This is one part of the list. Unmarked numbers belong to inactive results.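 How the source made its calls: active means inhibition above 50%; inactive means the rest.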

Broad substrate specificity ATP-binding cassette transporter ABCG2 (Homo sapiens), sequence (Q9UNQ0 whole entry, looked up): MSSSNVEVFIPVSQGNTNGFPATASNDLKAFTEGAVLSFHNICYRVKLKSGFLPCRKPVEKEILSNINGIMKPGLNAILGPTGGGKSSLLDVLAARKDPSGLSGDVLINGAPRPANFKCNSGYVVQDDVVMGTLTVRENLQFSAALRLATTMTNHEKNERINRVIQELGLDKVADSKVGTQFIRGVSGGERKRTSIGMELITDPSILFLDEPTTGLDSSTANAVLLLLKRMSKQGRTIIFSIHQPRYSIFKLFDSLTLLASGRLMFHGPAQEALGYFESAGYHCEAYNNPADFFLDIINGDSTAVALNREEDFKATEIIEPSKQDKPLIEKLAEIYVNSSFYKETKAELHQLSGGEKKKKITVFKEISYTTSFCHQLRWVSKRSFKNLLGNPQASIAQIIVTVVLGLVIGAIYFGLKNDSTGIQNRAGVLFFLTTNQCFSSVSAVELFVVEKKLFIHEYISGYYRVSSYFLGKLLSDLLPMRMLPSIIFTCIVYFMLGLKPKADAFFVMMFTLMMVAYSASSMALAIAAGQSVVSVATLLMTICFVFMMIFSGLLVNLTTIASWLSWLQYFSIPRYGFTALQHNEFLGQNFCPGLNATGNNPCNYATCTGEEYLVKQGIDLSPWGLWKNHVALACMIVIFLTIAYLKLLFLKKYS

Consider `COC(=O)COc1cc(C)cc2oc(=O)c3c(c12)CCCC3`, for which the inhibition was 22.6%.

A word on the inhibition: it is the change of the read-out against control, counted positive when it falls.
